The text below walks through data of ChEMBL document CHEMBL3580604, “Flavonoids from Matteuccia struthiopteris and Their Anti-influenza Virus (H1N1) Activity” (J Nat Prod, 2015).

Series [1] concerns the target Neuraminidase (Influenza A virus) (UniProt B4URF0). As to the kind of experiment: Inhibition of Influenza A virus A/PR/8/34 (H1N1) neuraminidase activity measured in infected MDCK cells using MUNANA as substrate assessed as fluorescence intensity after 48 hrs. The series is classed as cell-based. Particulars: Influenza A virus (A/Puerto Rico/8/1934(H1N1)). In short, it runs like this: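 MDCK cells (2 × 10^4/well) infected with A/PR/8/34 at MOI 0.01, with samples (0.7–166 μM, DMEM with 1% DMSO) added at the same time. After 1 h at 37 °C the cells were washed and fresh sample-containing DMEM added for 48 h. Supernatant NA activity was read with MUNANA for 45 min at 37 °C (ex 355/em 485 nm). Triplicate runs; EC50 by linear extrapolation; ribavirin 0.8–200 μM control.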

The next series deals with MDCK. Briefly: Cytotoxicity against MDCK cells assessed as cell viability after 72 hrs by MTT assay. It is filed as cell-based, Canis lupus familiaris. To be noted: dog. Background: Formazan colour is commonly taken as a measure of viable cells.
Series [2] in a line: Selectivity index, ratio of cytotoxicity for MDCK cells to EC50 for Influenza A virus A/PR/8/34 (H1N1) neuraminidase activity. The series is classed as toxicity, cell-based. To be noted: dog, read-out: Selectivity Index. Put shortly:
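SI calculated as CC50/EC50, with CC50 from the 72 h MDCK AlamarBlue assay and EC50 from the MUNANA neuraminidase assay on supernatants of PR8-infected MDCK cells at 48 h.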

Activity calls are given as the source filed them. The rule behind the calls is not given here.

Sequence of Neuraminidase (Influenza A virus) (B4URF0 as listed by the source): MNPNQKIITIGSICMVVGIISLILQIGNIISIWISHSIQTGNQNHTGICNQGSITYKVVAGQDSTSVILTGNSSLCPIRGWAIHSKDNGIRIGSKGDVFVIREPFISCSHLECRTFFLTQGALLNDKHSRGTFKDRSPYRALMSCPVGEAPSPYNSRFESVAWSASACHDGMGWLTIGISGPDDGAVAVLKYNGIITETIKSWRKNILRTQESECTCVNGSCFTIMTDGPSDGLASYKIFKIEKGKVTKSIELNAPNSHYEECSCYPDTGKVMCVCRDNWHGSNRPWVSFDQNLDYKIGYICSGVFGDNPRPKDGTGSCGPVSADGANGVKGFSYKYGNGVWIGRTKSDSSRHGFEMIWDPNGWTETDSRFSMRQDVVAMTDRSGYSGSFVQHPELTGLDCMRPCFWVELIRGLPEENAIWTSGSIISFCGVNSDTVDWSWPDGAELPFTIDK

For `C[C@@H]1O[C@@H](Oc2cc(O)c3c(=O)c(O[C@@H]4O[C@@H](C)[C@H](O)[C@@H](O)[C@H]4O[C@@H]4O[C@H](CO)[C@@H](O)[C@@H](O)[C@H]4O)c(-c4ccc(O)cc4)oc3c2)[C@H](O)[C@H](O)[C@H]1O`, the inhibition result in series [1] is “inactive”. Further, the Activity entry with MDCK is on record as “Non-toxic”.

`C[C@@H]1O[C@@H](Oc2cc(O)c3c(=O)c(O[C@@H]4O[C@@H](C)[C@H](O)[C@@H](O)[C@H]4O[C@@H]4O[C@@H](C)[C@H](O)[C@@H](O)[C@H]4O)c(-c4ccc(O)cc4)oc3c2)[C@H](O)[C@H](O)[C@H]1O`: in series [1], the inhibition result was “inactive”. Besides, in the series on MDCK, the Activity entry is “Non-toxic”.

Take `CC(=O)O[C@@H]1[C@@H](O)[C@@H](O[C@@H]2O[C@H](CO)[C@@H](O)[C@H](O)[C@H]2O)[C@H](Oc2c(-c3ccc(O)cc3)oc3cc(O[C@@H]4O[C@@H](C)[C@H](O)[C@@H](O)[C@H]4O)cc(O)c3c2=O)O[C@H]1C`: the inhibition result in series [1] was “inactive”. Further, the Activity result in the series with MDCK was “Non-toxic”.

As for `O=c1c(O[C@@H]2O[C@H](CO)[C@@H](O)[C@H](O)[C@H]2O)c(-c2ccc(O)cc2)oc2cc(O)cc(O)c12` [ASTRAGALIN], the selectivity ratio in series [2] was found to be 12.4. In addition, the Activity entry with MDCK is “Non-toxic”.

As to `COc1c(O)cc([C@@H]2CC(=O)c3c(O)c(C)c(O[C@@H]4O[C@H](CO)[C@@H](O)[C@H](O)[C@H]4O)c(C)c3O2)cc1O`, in series [2], the selectivity ratio was determined as 34.4. In the series on MDCK, the Activity entry is “Non-toxic”.

Take `CC(=O)O[C@@H]1[C@@H](O)[C@@H](O[C@@H]2O[C@H](CO)[C@@H](O)[C@@H](O)[C@H]2O)[C@H](Oc2c(-c3ccc(O)cc3)oc3cc(O[C@@H]4O[C@@H](C)[C@H](O)[C@@H](O)[C@H]4O)cc(O)c3c2=O)O[C@H]1C`: in series [1], the inhibition entry is “inactive”. The Activity entry with MDCK was “Non-toxic”.

In the case of `COC(=O)C(C)OC(O[C@H]1[C@H](Oc2c(-c3ccc(O)cc3)oc3cc(O[C@@H]4O[C@@H](C)[C@H](O)[C@@H](O)[C@H]4O)cc(O)c3c2=O)O[C@@H](C)[C@H](O)[C@H]1O)C(O)C(=O)OC` (stereo partly drawn), in series [1], the inhibition entry is “inactive”. Further, in the series with MDCK, the Activity entry was “Non-toxic”.

With `COc1c(O)cc(C2CC(=O)c3c(O)c(C)c(O)c(C)c3O2)cc1O` (stereo not drawn), the selectivity ratio in series [2] worked out at 3.1. Besides, the Activity entry with MDCK was “Non-toxic”.

Regarding `COC(=O)C1(O)CC(C)OC1O[C@H]1[C@H](Oc2c(-c3ccc(O)cc3)oc3cc(O[C@@H]4O[C@@H](C)[C@H](O)[C@@H](O)[C@H]4O)cc(O)c3c2=O)O[C@@H](C)[C@H](O)[C@H]1O` (stereo partly drawn), the inhibition result in series [1] is “inactive”. Also, the Activity entry with MDCK is reported as “Non-toxic”.
